Data on 19 compounds can be found in ChEMBL document CHEMBL1140728, “Synthesis and biological activity of human neuropeptide S analogues modified in position 2” (J Med Chem, 2008).

Non-standard residues stand in square brackets, D forms with d. Residues, ends and D or L forms follow the SMILES beside them. Phe(4-NO2) = N[C@@H](Cc1ccc([N+](=O)[O-])cc1)C(=O)O; Dip = N[C@H](C(=O)O)C(c1ccccc1)c1ccccc1; Phe(4-Me) = Cc1ccc(C[C@H](N)C(=O)O)cc1; 2Nal = N[C@@H](Cc1ccc2ccccc2c1)C(=O)O; hPhe = N[C@@H](CCc1ccccc1)C(=O)O; Tic = O=C(O)[C@@H]1Cc2ccccc2CN1; β3hF = N[C@H](CC(=O)O)Cc1ccccc1; Phg = N[C@H](C(=O)O)c1ccccc1

Common to all, as to assay type: functional, cell-based
Assay [1] concerns the target T1, Neuropeptide S receptor (Mus musculus) (UniProt Q8BZP8).
T1 sequence (whole entry): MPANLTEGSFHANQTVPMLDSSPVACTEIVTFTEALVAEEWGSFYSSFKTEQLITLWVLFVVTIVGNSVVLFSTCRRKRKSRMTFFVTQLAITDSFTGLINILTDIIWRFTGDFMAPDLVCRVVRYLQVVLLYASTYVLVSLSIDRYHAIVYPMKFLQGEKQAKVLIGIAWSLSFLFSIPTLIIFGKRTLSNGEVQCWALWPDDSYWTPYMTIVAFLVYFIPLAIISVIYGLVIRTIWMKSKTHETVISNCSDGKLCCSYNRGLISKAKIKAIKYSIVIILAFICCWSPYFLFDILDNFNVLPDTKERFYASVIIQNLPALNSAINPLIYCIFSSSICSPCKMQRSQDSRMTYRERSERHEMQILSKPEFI
The assay can be described thus: Agonist activity at mouse recombinant NPS receptor expressed in HEK293 cells assessed as intracellular calcium mobilization at 10 umol. A general note: Calcium flux is commonly read through the fluorescence of an indicator in the cells.

Assay [2] addresses T2, Neuropeptide S receptor (Mus musculus, UniProt Q8BZP8).
T2 sequence (Q8BZP8 whole entry): T1 sequence (whole entry)
Nature of the assay: Agonist activity at mouse recombinant NPS receptor expressed in HEK293 cells assessed as intracellular calcium mobilization. In short, it runs like this:
(§1)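 HEK293 cells stably expressing mouse NPSR, kept in DMEM with 10% FBS, 2 mM L-glutamine and hygromycin (100 mg/L), were seeded at 50 000 cells/well. Next day they were loaded with Fluo-4 AM (3 µmol), probenecid (2.5 mmol) and 0.01% pluronic acid for 30 min at 37 °C. Agonist dilutions in HBSS/HEPES with 0.02% BSA were added, and FlexStation II fluorescence was read at 22 °C.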

In assay [3] the target is T1, Neuropeptide S receptor (Mus musculus). Nature of the assay: Agonist activity at mouse recombinant NPS receptor expressed in HEK293 cells assessed as intracellular calcium mobilization relative to baseline. In short, it runs like this:
as §1

For the compound `CSCC[C@H](NC(=O)CNC(=O)[C@@H](NC(=O)CNC(=O)[C@@H](NC(=O)CNC(=O)[C@H](CC(N)=O)NC(=O)[C@H](CCCNC(=N)N)NC(=O)[C@@H](NC(=O)[C@@H](N)CO)C(c1ccccc1)c1ccccc1)C(C)C)[C@@H](C)O)C(=O)N[C@@H](CCCCN)C(=O)N[C@@H](CCCCN)C(=O)N[C@H](C(=O)N[C@@H](CO)C(=O)N[C@@H](Cc1ccccc1)C(=O)N[C@@H](CCC(N)=O)C(=O)N[C@@H](CCCNC(=N)N)C(=O)N[C@@H](C)C(=O)N[C@@H](CCCCN)C(=O)N[C@@H](CO)C(=O)O)[C@@H](C)O` (H-S[Dip]RNGVGTGMKKTSFQRAKS-OH), the Activity in assay [1] was determined as 130%.

Turning to `CSCC[C@H](NC(=O)CNC(=O)[C@@H](NC(=O)CNC(=O)[C@@H](NC(=O)CNC(=O)[C@H](CC(N)=O)NC(=O)[C@H](CCCNC(=N)N)NC(=O)[C@H](Cc1ccc(C)cc1)NC(=O)[C@@H](N)CO)C(C)C)[C@@H](C)O)C(=O)N[C@@H](CCCCN)C(=O)N[C@@H](CCCCN)C(=O)N[C@H](C(=O)N[C@@H](CO)C(=O)N[C@@H](Cc1ccccc1)C(=O)N[C@@H](CCC(N)=O)C(=O)N[C@@H](CCCNC(=N)N)C(=O)N[C@@H](C)C(=O)N[C@@H](CCCCN)C(=O)N[C@@H](CO)C(=O)O)[C@@H](C)O` (H-S[Phe(4-Me)]RNGVGTGMKKTSFQRAKS-OH), the EC50 (usually the concentration needed to bring the measured effect to its halfway point) in assay [2] was 0.676 nM. In assay [3], the Emax (usually the greatest response seen or fitted, relative to the assay's reference) stood at 317%.

For the compound `CSCC[C@H](NC(=O)CNC(=O)[C@@H](NC(=O)CNC(=O)[C@@H](NC(=O)CNC(=O)[C@H](CC(N)=O)NC(=O)[C@H](CCCNC(=N)N)NC(=O)[C@H](Cc1ccc([N+](=O)[O-])cc1)NC(=O)[C@@H](N)CO)C(C)C)[C@@H](C)O)C(=O)N[C@@H](CCCCN)C(=O)N[C@@H](CCCCN)C(=O)N[C@H](C(=O)N[C@@H](CO)C(=O)N[C@@H](Cc1ccccc1)C(=O)N[C@@H](CCC(N)=O)C(=O)N[C@@H](CCCNC(=N)N)C(=O)N[C@@H](C)C(=O)N[C@@H](CCCCN)C(=O)N[C@@H](CO)C(=O)O)[C@@H](C)O` (H-S[Phe(4-NO2)]RNGVGTGMKKTSFQRAKS-OH), the half-maximal effective concentration (EC50) in assay [2] is 3.63 nM. Besides, the Emax in assay [3] was found to be 290%.

In the case of `CSCC[C@H](NC(=O)CNC(=O)[C@@H](NC(=O)CNC(=O)[C@@H](NC(=O)CNC(=O)[C@H](CC(N)=O)NC(=O)[C@H](CCCNC(=N)N)NC(=O)[C@@H](NC(=O)[C@@H](N)CO)c1ccccc1)C(C)C)[C@@H](C)O)C(=O)N[C@@H](CCCCN)C(=O)N[C@@H](CCCCN)C(=O)N[C@H](C(=O)N[C@@H](CO)C(=O)N[C@@H](Cc1ccccc1)C(=O)N[C@@H](CCC(N)=O)C(=O)N[C@@H](CCCNC(=N)N)C(=O)N[C@@H](C)C(=O)N[C@@H](CCCCN)C(=O)N[C@@H](CO)C(=O)O)[C@@H](C)O` (H-S[Phg]RNGVGTGMKKTSFQRAKS-OH), in assay [1], the Activity stood at 141%.

Regarding `CSCC[C@H](NC(=O)CNC(=O)[C@@H](NC(=O)CNC(=O)[C@@H](NC(=O)CNC(=O)[C@H](CC(N)=O)NC(=O)[C@H](CCCNC(=N)N)NC(=O)[C@@H]1Cc2ccccc2CN1C(=O)[C@@H](N)CO)C(C)C)[C@@H](C)O)C(=O)N[C@@H](CCCCN)C(=O)N[C@@H](CCCCN)C(=O)N[C@H](C(=O)N[C@@H](CO)C(=O)N[C@@H](Cc1ccccc1)C(=O)N[C@@H](CCC(N)=O)C(=O)N[C@@H](CCCNC(=N)N)C(=O)N[C@@H](C)C(=O)N[C@@H](CCCCN)C(=O)N[C@@H](CO)C(=O)O)[C@@H](C)O` (H-S[Tic]RNGVGTGMKKTSFQRAKS-OH), in assay [2], the EC50 was 8.13 nM. Further, in assay [3], the Emax was 244%.

In the case of `CSCC[C@H](NC(=O)CNC(=O)[C@@H](NC(=O)CNC(=O)[C@@H](NC(=O)CNC(=O)[C@H](CC(N)=O)NC(=O)[C@H](CCCNC(=N)N)NC(=O)[C@H](CCc1ccccc1)NC(=O)[C@@H](N)CO)C(C)C)[C@@H](C)O)C(=O)N[C@@H](CCCCN)C(=O)N[C@@H](CCCCN)C(=O)N[C@H](C(=O)N[C@@H](CO)C(=O)N[C@@H](Cc1ccccc1)C(=O)N[C@@H](CCC(N)=O)C(=O)N[C@@H](CCCNC(=N)N)C(=O)N[C@@H](C)C(=O)N[C@@H](CCCCN)C(=O)N[C@@H](CO)C(=O)O)[C@@H](C)O` (H-S[hPhe]RNGVGTGMKKTSFQRAKS-OH), in assay [2], the half-maximal effective concentration (EC50) was 4.17 nM. The Emax in assay [3] came to 216%.

With `CSCC[C@H](NC(=O)CNC(=O)[C@@H](NC(=O)CNC(=O)[C@@H](NC(=O)CNC(=O)[C@H](CC(N)=O)NC(=O)[C@H](CCCNC(=N)N)NC(=O)C[C@H](Cc1ccccc1)NC(=O)[C@@H](N)CO)C(C)C)[C@@H](C)O)C(=O)N[C@@H](CCCCN)C(=O)N[C@@H](CCCCN)C(=O)N[C@H](C(=O)N[C@@H](CO)C(=O)N[C@@H](Cc1ccccc1)C(=O)N[C@@H](CCC(N)=O)C(=O)N[C@@H](CCCNC(=N)N)C(=O)N[C@@H](C)C(=O)N[C@@H](CCCCN)C(=O)N[C@@H](CO)C(=O)O)[C@@H](C)O` (H-S[β3hF]RNGVGTGMKKTSFQRAKS-OH), the Activity in assay [1] stood at 177%.

For `CSCC[C@H](NC(=O)CNC(=O)[C@@H](NC(=O)CNC(=O)[C@@H](NC(=O)CNC(=O)[C@H](CC(N)=O)NC(=O)[C@H](CCCNC(=N)N)NC(=O)[C@H](Cc1ccc2ccccc2c1)NC(=O)[C@@H](N)CO)C(C)C)[C@@H](C)O)C(=O)N[C@@H](CCCCN)C(=O)N[C@@H](CCCCN)C(=O)N[C@H](C(=O)N[C@@H](CO)C(=O)N[C@@H](Cc1ccccc1)C(=O)N[C@@H](CCC(N)=O)C(=O)N[C@@H](CCCNC(=N)N)C(=O)N[C@@H](C)C(=O)N[C@@H](CCCCN)C(=O)N[C@@H](CO)C(=O)O)[C@@H](C)O` [[2Nal2]hNPS] (H-S[2Nal]RNGVGTGMKKTSFQRAKS-OH), the half-maximal effective concentration (EC50) in assay [2] is 2.19 nM. The Emax in assay [3] is 213%.

Take H-SDRNGVGTGMKKTSFQRAKS-OH: the Activity in assay [1] came to 39%.

With H-SERNGVGTGMKKTSFQRAKS-OH, the Activity in assay [1] turned out to be 170%.

Regarding “H-SFRNGVGTGMKKTSFQRAKS-OH [NEUROPEPTIDE S]”, the EC50 in assay [2] was 1.1 nM. In assay [3], the Emax came out at 270%.

For the compound H-SHRNGVGTGMKKTSFQRAKS-OH, the EC50 in assay [2] was 132 nM. Moreover, the Emax in assay [3] was found to be 288%.

On to H-SKRNGVGTGMKKTSFQRAKS-OH, for which the Activity in assay [1] came out at 103%.

As to H-SLRNGVGTGMKKTSFQRAKS-OH, the half-maximal effective concentration (EC50) in assay [2] was 8.32 nM. The Emax in assay [3] turned out to be 282%.

On to H-SNRNGVGTGMKKTSFQRAKS-OH, for which the Activity in assay [1] stood at 49%.

As for H-SQRNGVGTGMKKTSFQRAKS-OH, the Activity in assay [1] was found to be 54%.

Regarding H-STRNGVGTGMKKTSFQRAKS-OH, in assay [1], the Activity was found to be 114%.

In the case of H-SWRNGVGTGMKKTSFQRAKS-OH, the EC50 in assay [2] is 2.24 nM. Moreover, the Emax in assay [3] is 323%.

With H-SYRNGVGTGMKKTSFQRAKS-OH, the EC50 in assay [2] is 2.34 nM. Also, the Emax in assay [3] came out at 312%.
